IDH1 R132H inh – IDH1 R132H (human) inhibition. O75874. IDH1 R132H reductase, diaphorase/resazurin fluorescence, 60 min. inhibition, % at 10 µM. actives 0.18% (n = 70,000); in the data active = inhibition above about 34%;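 note: 0% = DMSO and 100% = no enzyme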
T cruzi growth – blocks T. cruzi growth in NIH3T3 culture. T. cruzi beta-gal in NIH3T3, GalScreen luminescence, 90 h. inhibition, % at 8.34 µM. actives 5.9% (n = 77,000). AID 624255;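 active = mean inhibition above about 93%, with at least 55% of replicates each passing it, limit read from the data, passing the limit was not always enough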
Pf Dd2 growth – inhibitors of Plasmodium falciparum Dd2 growth; P. falciparum Dd2 growth, SYBR Green, 72 h; hits give low values; activity change, % at 10 µM; actives 2.3% (n = 94,000); AID 1159554; in the data active = activity change below about -80%
KDM4C inh – blocks human GASC-1 (KDM4C) demethylase activity | Q9H3R0 | GST-KDM4C 2-372, H3K9me3 peptide, LANCE TR-FRET | inhibition, % at 12.5 µM | actives 0.15% (n = 96,000) | AID 720574;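 active = mean replicate inhibition above about 25%, with at least 55% of replicates also reaching it, limit read from the data, passing the limit was not always enough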
Target sequence (Q9H3R0 2-372 limits assumed): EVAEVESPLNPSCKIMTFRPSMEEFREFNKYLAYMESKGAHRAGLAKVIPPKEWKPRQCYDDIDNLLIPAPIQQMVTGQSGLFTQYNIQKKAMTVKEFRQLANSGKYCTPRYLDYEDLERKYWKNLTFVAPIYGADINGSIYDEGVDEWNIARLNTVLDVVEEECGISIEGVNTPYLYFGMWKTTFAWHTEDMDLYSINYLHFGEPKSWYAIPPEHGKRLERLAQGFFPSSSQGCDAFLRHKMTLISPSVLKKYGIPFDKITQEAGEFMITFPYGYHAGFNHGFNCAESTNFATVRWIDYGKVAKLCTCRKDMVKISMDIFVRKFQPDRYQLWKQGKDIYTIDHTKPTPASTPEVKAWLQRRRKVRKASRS
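System – N-terminal GST-fused human GASC-1 (KDM4C) fragment, residues 2-372 · Input – enzyme final amount 10 nM · Technique – LANCE TR-FRET, Eu antibody, ULight-streptavidin, EDTA, ex 340 nm, em 618/671 nm · Medium – HEPES buffer, pH 7.5, plus ascorbate · Incubation – enzyme reaction 30 min, then detection 60 min, both room temperature · Reagent – H3K9me3 peptide with Fe(II)/2OG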
* = called active by the depositor; / = not tested or not shown; ! = not confirmed by another sample. Only some compounds are listed: those with a hit (about 5.8% of all), similar ones and a draw of the others.

SMILES | IDH1 R132H inh | T cruzi growth | Pf Dd2 growth | KDM4C inh
O=C(CSc1nnc(-c2ccncc2)n1-c1ccc(Cl)cc1)Nc1ccc(F)cc1F | 0 | / | / | /
C[C@@H]1CCCCO[C@H](CN(C)C(=O)NC2CCCCC2)[C@@H](C)CN([C@H](C)CO)C(=O)c2cc(NC(=O)Nc3ccc(C(F)(F)F)cc3)ccc2O1 | / | 92 | -6 | 0
CC(=O)c1cccc(NC(=S)NCCn2cc(Cl)cn2)c1 | 0 | / | / | /
O=C(CSc1nnc(-c2ccccc2Cl)n1-c1ccccc1)Nc1ccccc1Cl | 0 | / | / | /
Cc1ccccc1S(=O)(=O)N1[C@H](C#N)[C@@H](c2ccc(-c3ccc(F)cc3)cc2)[C@@H]1CO | / | 84 | -14 | 0
COc1ccc(S(=O)(=O)N(C)C[C@H]2Oc3cc(-c4cccc(F)c4)ccc3S(=O)(=O)N([C@H](C)CO)C[C@@H]2C)cc1 | -1 | / | -72 | -1
C[C@@H]1CN([C@H](C)CO)C(=O)c2cc(NC(=O)Cc3ccccc3)ccc2O[C@@H](C)CCCCO[C@@H]1CN(C)S(=O)(=O)c1ccccc1 | -2 | / | -81* | 0
C[C@@H]1CN([C@H](C)CO)S(=O)(=O)c2ccc(-c3ccncc3)cc2O[C@@H]1CN(C)Cc1ccncc1 | / | 95 | -4 | 2
OC[C@@H]1Nc2ccc(-c3ccc(F)cc3)cc2[C@H]2[C@@H]1CCN2Cc1ccc(F)cc1 | / | 44 | -68 | 0
COc1cccc(CN2[C@H](CO)[C@@H](c3ccccc3)C23CN(Cc2ccccc2OC)C3)c1 | / | / | -90* | 1
CN(C)CC(=O)N[C@H]1CC[C@H](CCn2cc(CN(C)C)nn2)O[C@H]1CO | 101* | 60 | 1 | 92*
C[C@@H]1CN([C@H](C)CO)C(=O)c2cc(C#Cc3ccccc3F)cnc2O[C@H]1CN(C)C(=O)c1ccc2c(c1)OCO2 | -8 | 79 | -86* | 1
COc1cccc(-c2ccc([C@H]3[C@H]4CN(S(=O)(=O)c5cccs5)CCCCN4[C@H]3CO)cc2)c1 | / | 75 | 10 | -1
COCC(=O)N1[C@@H](C#N)[C@H](c2ccccc2-c2ccccc2)[C@@H]1CO | / | / | -86* | 0
C[C@@H]1CN([C@H](C)CO)C(=O)c2cccc(NC(=O)Nc3ccccc3)c2O[C@@H]1CN(C)Cc1ccc(C(=O)O)cc1 | / | / | 10 | 0
CO[C@H]1CN(C)C(=O)c2ccc(NC(=O)c3ccccc3)cc2OC[C@@H](C)N(C)C[C@@H]1C | 0 | 6 | / | 0
Cc1ccc(S(=O)(=O)N(C)C[C@H]2OCCCC[C@H](C)Oc3ccc(NS(=O)(=O)c4cccs4)cc3C(=O)N([C@@H](C)CO)C[C@H]2C)cc1 | / | 58 | -85* | 1
C[C@@H]1CN([C@@H](C)CO)C(=O)c2cccc(NC(=O)c3cnccn3)c2O[C@@H]1CN(C)Cc1ccc(-c2ccccc2)cc1 | / | 36 | -87* | 1
N#C[C@@H]1[C@H](c2ccc(C#Cc3ccccc3F)cc2)[C@H](CO)N1C(=O)C1CCCC1 | / | / | -88* | 5
COc1ccccc1S(=O)(=O)N(C)C[C@H]1OCc2ccccc2-c2c(n(C)c3ccccc23)C(=O)N([C@@H](C)CO)C[C@@H]1C | / | 72 | -87* | -4
C[C@@H]1CN([C@@H](C)CO)S(=O)(=O)c2ccc(/C=C/c3ccccc3)cc2O[C@@H]1CN(C)C | 0 | 36 | -35 | -1
C[C@H](CO)N1C[C@H](C)[C@H](CN(C)S(=O)(=O)c2ccccc2F)Oc2ncc(C#Cc3ccccc3)cc2C1=O | 0 | -10 | -55 | /
CN(C)CC#Cc1ccc([C@@H]2[C@@H](CO)N3CCCCN(C(=O)Nc4ccccc4F)C[C@H]23)cc1 | / | -11 | -2 | 4
C[C@H]1CN([C@@H](C)CO)C(=O)c2cccc(NC(=O)CCCCCC(=O)Nc3ccccc3N)c2O[C@@H]1CN(C)Cc1ccc(Oc2ccccc2)cc1 | 0 | / | -82* | 0
Cc1ccccc1NC(=O)CSC1CC(=O)N(c2ccc(F)cc2)C1=O (stereo not given) | -1 | / | / | /
SMILES | IDH1 R132H inh | T cruzi growth | Pf Dd2 growth | KDM4C inh
C[C@H](CO)N1C[C@H](C)[C@H](CN(C)S(=O)(=O)c2ccc(Cl)cc2)OCc2ccccc2-c2c(n(C)c3ccccc23)C1=O | / | / | -94* | /
OC[C@@H]1[C@H](c2ccccc2)C2(CN(Cc3ccccc3)C2)N1Cc1ccncc1 | / | / | -53 | 2
CCC(=O)N1[C@H](CO)[C@@H](c2ccccc2-c2cccc(C)c2)[C@@H]1C#N | / | / | -86* | -1
COc1ccc(NC(=O)Nc2ccc3c(c2)C(=O)N([C@H](C)CO)C[C@@H](C)[C@H](CN(C)S(=O)(=O)c2ccc(OC)cc2)OCCCC[C@H](C)O3)cc1 | -1 | -14 | 9 | 0
CCCN(C)C[C@H]1OCCCC[C@@H](C)Oc2ccc(NC(=O)Nc3ccc4c(c3)OCO4)cc2C(=O)N([C@H](C)CO)C[C@@H]1C | / | 80 | -86* | 0
CC(=O)c1cccc(N(CC(=O)Nc2ccccc2C)S(C)(=O)=O)c1 | 0 | / | / | /
C[C@H]1CN([C@@H](C)CO)C(=O)Cc2cc(NC(=O)CCC(F)(F)F)ccc2O[C@H]1CN(C)S(C)(=O)=O | -1 | -1 | -87* | 3
COc1ccc(S(=O)(=O)Nc2ccc3c(c2)C(=O)N([C@@H](C)CO)C[C@@H](C)[C@@H](CN(C)C(=O)Nc2cccc4ccccc24)OCCCC[C@H](C)O3)cc1 | 3 | 55 | -88* | -4
COC(=O)c1cc(NC2c3ccccc3C(=O)N2c2ccccn2)cc(C(=O)OC)c1 (stereo not given) | 1 | / | / | /
CCCNC(=O)N1CC2(CN(C(=O)C3CCC3)C2)c2c([nH]c3cc(OC)ccc23)[C@H]1CO | / | / | -85* | 0
C[C@@H]1CN([C@@H](C)CO)C(=O)c2ccccc2-c2ccccc2CO[C@@H]1CN(C)C(=O)Nc1ccccc1 | / | 38 | 10 | 0
COc1cc(O)c(Oc2cc(C)cc(O)c2C(=O)O)c(CO)c1 | 1 | / | / | /
COc1ccc(NC(=O)c2ccco2)cc1NC(=S)NC(=O)c1ccc(-c2cccc(Cl)c2)o1 | 0 | / | / | /
C[C@@H]1CN([C@H](C)CO)C(=O)Cc2cc(NS(=O)(=O)c3ccc(Cl)cc3)ccc2O[C@@H]1CN(C)Cc1ccc(C(=O)Nc2ccccc2N)cc1 | 0 | / | -85* | 5
CO[C@@H]1CN(C)C(=O)c2ccc(NC(=O)c3ccccc3)cc2OC[C@H](C)N(C)C[C@@H]1C | 89* | -10 | / | 19
Cc1ccc(S(=O)(=O)N(C)C[C@@H]2OCc3ccccc3-c3c(n(C)c4ccccc34)C(=O)N([C@@H](C)CO)C[C@H]2C)cc1 | / | 75 | -81* | 3
N#Cc1ccc(-c2ccc(C3[C@@H]4CN(C(=O)C5CC5)C[C@H]3N4)cc2)cc1 (stereo not given in full) | / | / | -88*! | -2
C[C@@H]1CN([C@@H](C)CO)C(=O)c2cc(NC(=O)Nc3ccc(C(F)(F)F)cc3)ccc2O[C@@H](C)CCCCO[C@@H]1CN(C)S(=O)(=O)c1ccc(Cl)cc1 | / | 84 | -86* | -4
